Consider 9 molecules from publication PMC11040699 (JACS Au, 2024).

Assay [1] has as its system endogenous hKlotho in HK-2 cell lysate. The experiment in a line: Pull-down assay from HK-2 cell lysate. As to conditions: for selectivity of pull-down by silver stain, HK-2 cell lysate: silver stain of eluents. Format: binding, human. The gist of the method:
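HK-2 cells (Keratinocyte SFM with bovine pituitary extract and EGF; 37 °C, 5% CO2) were scraped and lysed in RIPA with protease inhibitors; 20% kept as input. 200 μg lysate: unlabelled competitor preincubated 15 min, then biotinylated probe 30 min RT. Streptavidin magnetic beads 20 min, PBS washes, 8 M urea elution 30 min. SDS-PAGE, then silver stain or KM2076 western (1:1000, 4 °C overnight; HRP anti-rat; chemiluminescence). Bands quantified by densitometry.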

The target in assay [2] is T1, recombinant mouse α-Klotho (mKlotho) (Mus musculus, UniProt O35082).
T1 sequence (O35082 35-960): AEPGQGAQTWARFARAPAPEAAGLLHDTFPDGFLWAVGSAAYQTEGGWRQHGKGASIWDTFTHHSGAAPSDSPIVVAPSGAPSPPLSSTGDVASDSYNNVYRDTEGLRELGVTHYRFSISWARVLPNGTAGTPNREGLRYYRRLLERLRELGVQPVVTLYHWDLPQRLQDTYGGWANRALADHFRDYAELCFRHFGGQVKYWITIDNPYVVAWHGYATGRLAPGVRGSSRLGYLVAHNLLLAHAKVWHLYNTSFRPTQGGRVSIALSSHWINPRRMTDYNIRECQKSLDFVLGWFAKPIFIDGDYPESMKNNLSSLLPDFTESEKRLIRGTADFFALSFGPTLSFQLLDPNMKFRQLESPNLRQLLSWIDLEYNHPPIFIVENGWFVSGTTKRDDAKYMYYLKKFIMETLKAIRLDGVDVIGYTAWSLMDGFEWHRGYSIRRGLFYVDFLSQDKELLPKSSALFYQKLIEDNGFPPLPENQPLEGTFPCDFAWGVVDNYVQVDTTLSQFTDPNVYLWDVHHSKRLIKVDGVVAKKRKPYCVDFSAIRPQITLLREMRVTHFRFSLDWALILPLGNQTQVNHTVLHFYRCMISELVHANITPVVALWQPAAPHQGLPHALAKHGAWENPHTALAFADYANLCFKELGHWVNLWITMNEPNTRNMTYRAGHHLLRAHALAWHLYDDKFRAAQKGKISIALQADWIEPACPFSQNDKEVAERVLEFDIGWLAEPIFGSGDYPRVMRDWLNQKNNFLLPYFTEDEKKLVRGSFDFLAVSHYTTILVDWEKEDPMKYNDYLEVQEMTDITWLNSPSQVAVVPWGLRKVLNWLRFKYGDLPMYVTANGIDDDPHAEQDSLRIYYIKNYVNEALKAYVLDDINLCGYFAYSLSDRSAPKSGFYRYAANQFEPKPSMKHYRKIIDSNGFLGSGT
The experiment in a line: Competition binding assay with BLI against immobilized Pep-10-Biotin, mKlotho.

The target of assay [3] is recombinant human α-Klotho (human) (UniProt Q9UEF7). The experiment in a line: BLI. (In general: In BLI a coated tip is dipped into the sample, and binding shifts an interference pattern.)
Assay [4] addresses recombinant mouse α-Klotho (mouse) (UniProt O35082). In words: affinity selection-mass spectrometry.
The target is the same in assay [5]. In words: BLI.
Target sequence in this assay (O35082 35-1014): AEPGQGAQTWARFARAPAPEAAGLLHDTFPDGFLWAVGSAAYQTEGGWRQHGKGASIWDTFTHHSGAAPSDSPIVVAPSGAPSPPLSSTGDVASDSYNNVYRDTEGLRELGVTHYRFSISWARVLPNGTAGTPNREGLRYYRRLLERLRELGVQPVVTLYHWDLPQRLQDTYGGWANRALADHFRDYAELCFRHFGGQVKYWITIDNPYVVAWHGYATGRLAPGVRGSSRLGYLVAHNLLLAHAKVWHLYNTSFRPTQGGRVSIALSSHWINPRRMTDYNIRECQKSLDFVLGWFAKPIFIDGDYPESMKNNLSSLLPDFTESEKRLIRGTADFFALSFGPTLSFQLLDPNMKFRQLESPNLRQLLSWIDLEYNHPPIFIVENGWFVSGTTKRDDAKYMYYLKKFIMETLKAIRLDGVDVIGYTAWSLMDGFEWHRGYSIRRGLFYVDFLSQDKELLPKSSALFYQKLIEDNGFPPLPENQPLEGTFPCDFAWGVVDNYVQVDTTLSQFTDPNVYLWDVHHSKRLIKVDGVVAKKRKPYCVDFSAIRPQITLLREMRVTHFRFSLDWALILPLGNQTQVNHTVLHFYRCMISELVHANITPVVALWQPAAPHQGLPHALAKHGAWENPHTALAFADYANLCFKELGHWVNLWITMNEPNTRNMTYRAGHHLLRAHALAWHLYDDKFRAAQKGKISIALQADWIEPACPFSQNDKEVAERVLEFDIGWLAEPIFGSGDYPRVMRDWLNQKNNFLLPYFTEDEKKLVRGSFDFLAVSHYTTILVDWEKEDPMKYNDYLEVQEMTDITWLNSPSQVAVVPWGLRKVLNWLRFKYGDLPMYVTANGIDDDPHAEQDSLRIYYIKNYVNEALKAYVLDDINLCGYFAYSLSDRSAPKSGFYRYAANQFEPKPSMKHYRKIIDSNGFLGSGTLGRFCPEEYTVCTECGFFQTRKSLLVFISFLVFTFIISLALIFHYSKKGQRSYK

“Also recorded” adds a separate entry of the source. Residues, ends and D or L forms follow the SMILES beside them. No end group written: not given here. *: point of attachment. Acetyl(9-fluorenyl) = O=C(CC1c2ccccc2-c2ccccc21)*

In general, Kd refers to the concentration at which binding is half-saturated.

Sequence of recombinant human α-Klotho (human) (Q9UEF7 34-1012): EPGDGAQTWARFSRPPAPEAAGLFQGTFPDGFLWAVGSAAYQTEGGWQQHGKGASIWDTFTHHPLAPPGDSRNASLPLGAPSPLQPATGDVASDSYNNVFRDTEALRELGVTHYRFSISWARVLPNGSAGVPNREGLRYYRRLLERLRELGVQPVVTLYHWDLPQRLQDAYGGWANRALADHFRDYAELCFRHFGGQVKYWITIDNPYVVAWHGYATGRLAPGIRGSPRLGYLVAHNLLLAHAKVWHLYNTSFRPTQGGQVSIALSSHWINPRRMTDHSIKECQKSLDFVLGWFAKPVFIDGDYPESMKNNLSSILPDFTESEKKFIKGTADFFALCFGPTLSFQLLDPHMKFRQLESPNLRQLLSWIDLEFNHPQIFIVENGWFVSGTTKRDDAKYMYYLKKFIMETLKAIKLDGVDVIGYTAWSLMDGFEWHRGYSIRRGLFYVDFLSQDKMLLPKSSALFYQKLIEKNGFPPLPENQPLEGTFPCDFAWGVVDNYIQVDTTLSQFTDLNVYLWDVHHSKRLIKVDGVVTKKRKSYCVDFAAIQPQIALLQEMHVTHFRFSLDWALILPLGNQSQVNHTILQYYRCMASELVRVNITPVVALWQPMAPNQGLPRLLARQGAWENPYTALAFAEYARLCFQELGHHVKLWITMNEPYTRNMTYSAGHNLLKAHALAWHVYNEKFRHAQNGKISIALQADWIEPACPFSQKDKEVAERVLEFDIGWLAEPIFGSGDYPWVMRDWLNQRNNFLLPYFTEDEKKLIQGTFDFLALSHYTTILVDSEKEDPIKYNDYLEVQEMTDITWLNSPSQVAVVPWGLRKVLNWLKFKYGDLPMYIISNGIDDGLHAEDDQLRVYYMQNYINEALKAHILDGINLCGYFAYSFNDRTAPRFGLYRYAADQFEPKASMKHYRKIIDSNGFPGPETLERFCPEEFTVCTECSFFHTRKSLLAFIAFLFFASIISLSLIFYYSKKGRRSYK

In the case of “Biotin-PEG4-PMASDPLGVVRPRAM [Pep-10-Biotin]”, the “selectivity of pull-down by silver stain, HK-2 cell lysate” value is given as “not enriched” in assay [1] (50 nM of biotinylated peptides) and “not able to enrich Klotho” in assay [1] (legend of Figure 4D, 200 nM printed, n = 2). The “Klotho enrichment in pulled-down fraction, HK-2 cell lysate” value in assay [1] (western blot, probe at 2 μM, n = 2) is “minor enrichment; also recorded: moderately enriched”. Regarding `CSCC[C@H](NC(=O)[C@H](CCCNC(=N)N)NC(=O)[C@H](C)NC(=O)[C@H](CCCNC(=N)N)NC(=O)[C@@H]1CCCN1C(=O)[C@H](CCCNC(=N)N)NC(=O)[C@@H](NC(=O)[C@@H](NC(=O)CNC(=O)[C@H](CC(C)C)NC(=O)[C@@H]1CCCN1C(=O)[C@H](CC(=O)O)NC(=O)[C@H](CO)NC(=O)[C@H](C)NC(=O)[C@H](CCSC)NC(=O)[C@@H]1CCCN1C(=O)CC1c2ccccc2-c2ccccc21)C(C)C)C(C)C)C(N)=O` [K1] ({Acetyl(9-fluorenyl)}-PMASDPLGVVRPRARM-NH2), in assay [2], the “fold change of competition KD relative to Pep-10” value came out at 89 fold.

B1: fibroblast growth factor 23 (ligand)
chain: YPNASPLLGSSWGGLIHLYTATARNSYHLQIHKNGHVDGAPHQTIYSALMIRSEDAGFVVITGVMSRRYLCMDFRGNIFGSHYFDPENCRFQHQTLENGYDVYHSPQYHFLVSLGRAKRAFLPGMNPPPYSQFLSRRNEIPLIHFNTPIPRRHTRSAEDDSERDPLNVLKPRARMTPAPASCSQELPSAEDNSPMASDPLGVVRGGRVNTHAGGTGPEGCRPFAKFI
With B1, in assay [3], the Kd came to 151 nM. fluorenyl-ASDPLGVVRPRA [K4]: the recovery yield in assay [4] worked out at 0.5%. Further, the Kd in assay [5] is 139 nM.

For the molecule fluorenyl-PMASDPLGVVRPRARM [K1], the Kd in assay [5] came out at 66 nM. As for fluorenyl-PMASDPLGVVRARARM [K1 P12A], the Kd in assay [5] stood at 15 nM. Same read-out and setting: the same measure for fluorenyl-ASDPLGVVRGRA [K12]: 19 nM. Still for that read-out and setting: in the case of fluorenyl-ASDPLGVVRGRAR (not fully specified (C-terminus)) [K17] it was 9 nM; in that of PMASDPLGVVRPRARM [Pep-10], 5900 nM.
